Test results published in ChEMBL document CHEMBL4422636, “Investigation of the structural requirements for N-methyl-D-aspartate receptor positive and negative allosteric modulators based on 2-naphthoic acid” (Eur J Med Chem, 2019).
Active and inactive are the calls of the source. The calls are words filed in the database; no cut-off is given here.

How the values were obtained:
[1] = Solubility of the compound at 100 uM; format: physicochemical
Procedure, shortened: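 Compounds were inspected for visible precipitation at the concentrations used in the oocyte assays.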

[2] = biological target: T1, Ionotropic glutamate receptor NMDA 1/2D (Rattus norvegicus, UniProt P35439+Q62645); test: Positive allosteric modulation of rat GluN1/GluN2D expressed in Xenopus laevis oocytes assessed as potentiation of L-glutamate/glycine-induced current response at holding potential -60 mV by two-electrode voltage clamp method; format: cell-based
Procedure, shortened: (§1)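 Oocytes injected with GluN1a plus GluN2A, 2B, 2C or 2D RNA (1:1–3 molar, 15–30 ng total) and kept in ND-96 at 17°C for 1–5 days. TEVC at −60 mV in HEPES-buffered NaCl/KCl/BaCl2 saline, pH 7.4. […] Curves were fitted to give EC50/IC50 and maximal potentiation or inhibition, mean ± s.e.m.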

[3] = biological target: Glutamate receptor ionotropic, NMDA 2A (Rattus norvegicus) (UniProt Q00959); test: Allosteric modulation of rat GluN2A expressed in Xenopus laevis oocytes assessed as L-glutamate/glycine-induced current response at 100 uM at holding potential -60 mV by two-electrode voltage clamp method relative to L-glutamate/glycine; format: cell-based
Procedure, shortened: (§2)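 GluN1a with one GluN2 subunit; RNAs mixed 1:1–3 molar, 15–30 ng total injected into Xenopus oocytes, which were held in ND-96 at 17°C for 1–5 days. TEVC at −60 mV in 116 mM NaCl, 2 mM KCl, 0.3 mM BaCl2, 5 mM HEPES, pH 7.4. […] Reported as % of agonist-alone response, mean ± s.e.m., n≥4.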

[4] = biological target: T2, Glutamate NMDA receptor; Grin1/Grin2a (Rattus norvegicus, UniProt P35439+Q00959); test: Positive allosteric modulation of rat GluN1/GluN2A expressed in Xenopus laevis oocytes assessed as potentiation of L-glutamate/glycine-induced current response at holding potential -60 mV by two-electrode voltage clamp method; format: cell-based; procedure, shortened: as §1
[5] = biological target: Glutamate receptor ionotropic, NMDA 2B (Rattus norvegicus) (UniProt Q00960); test: Agonist activity at rat GluN2B expressed in Xenopus laevis oocytes assessed as effect on current response at holding potential -60 mV by two-electrode voltage clamp method relative to L-glutamate/glycine; format: cell-based; procedure, shortened: as §2
[6] = biological target: Glutamate receptor ionotropic, NMDA 2C (Rattus norvegicus) (UniProt Q00961); test: Allosteric modulation of rat GluN2C expressed in Xenopus laevis oocytes assessed as L-glutamate/glycine-induced current response at 100 uM at holding potential -60 mV by two-electrode voltage clamp method relative to L-glutamate/glycine; format: cell-based; procedure, shortened: as §2
[7] = biological target: Glutamate receptor ionotropic, NMDA 2D (Rattus norvegicus) (UniProt Q62645); test: Positive allosteric modulation of rat GluN2D expressed in Xenopus laevis oocytes assessed as potentiation of L-glutamate/glycine-induced current response at holding potential -60 mV by two-electrode voltage clamp method relative to L-glutamate/glycine; format: cell-based; design: concentration or dose not given beside the values; procedure, shortened: as §1
[8] = biological target: Glutamate receptor ionotropic, NMDA 2C (Rattus norvegicus) (UniProt Q00961); test: Positive allosteric modulation of rat GluN2C expressed in Xenopus laevis oocytes assessed as potentiation of L-glutamate/glycine-induced current response at holding potential -60 mV by two-electrode voltage clamp method relative to L-glutamate/glycine; format: cell-based; design: concentration or dose not given beside the values; procedure, shortened: as §1
[9] = biological target: Glutamate receptor ionotropic, NMDA 2C (Rattus norvegicus) (UniProt Q00961); test: Agonist activity at rat GluN2C expressed in Xenopus laevis oocytes assessed effect on current response at holding potential -60 mV by two-electrode voltage clamp method relative to L-glutamate/glycine; format: cell-based; procedure, shortened: as §2
[10] = biological target: Glutamate receptor ionotropic, NMDA 2A (Rattus norvegicus) (UniProt Q00959); test: Agonist activity at rat GluN2A expressed in Xenopus laevis oocytes assessed effect on current response at holding potential -60 mV by two-electrode voltage clamp method relative to L-glutamate/glycine; format: cell-based; procedure, shortened: as §2
[11] = biological target: Glutamate receptor ionotropic, NMDA 2A (Rattus norvegicus) (UniProt Q00959); test: Positive allosteric modulation of rat GluN2A expressed in Xenopus laevis oocytes assessed as potentiation of L-glutamate/glycine-induced current response at holding potential -60 mV by two-electrode voltage clamp method relative to L-glutamate/glycine; format: cell-based; design: concentration or dose not given beside the values; procedure, shortened: as §1
[12] = biological target: Glutamate receptor ionotropic, NMDA 2D (Rattus norvegicus) (UniProt Q62645); test: Agonist activity at rat GluN2D expressed in Xenopus laevis oocytes assessed as effect on current response at holding potential -60 mV by two-electrode voltage clamp method relative to L-glutamate/glycine; format: cell-based; procedure, shortened: as §2
[13] = biological target: Glutamate receptor ionotropic, NMDA 2B (Rattus norvegicus) (UniProt Q00960); test: Allosteric modulation of rat GluN2B expressed in Xenopus laevis oocytes assessed as L-glutamate/glycine-induced current response at 100 uM at holding potential -60 mV by two-electrode voltage clamp method relative to L-glutamate/glycine; format: cell-based; procedure, shortened: as §2
[14] = biological target: Glutamate receptor ionotropic, NMDA 2D (Rattus norvegicus) (UniProt Q62645); test: Allosteric modulation of rat GluN2D expressed in Xenopus laevis oocytes assessed as L-glutamate/glycine-induced current response at 100 uM at holding potential -60 mV by two-electrode voltage clamp method relative to L-glutamate/glycine; format: cell-based; procedure, shortened: as §2
[15] = biological target: T3, Glutamate NMDA receptor; Grin1/Grin2c (Rattus norvegicus, UniProt P35439+Q00961); test: Positive allosteric modulation of rat GluN1/GluN2C expressed in Xenopus laevis oocytes assessed as potentiation of L-glutamate/glycine-induced current response at holding potential -60 mV by two-electrode voltage clamp method; format: cell-based; procedure, shortened: as §1
[16] = biological target: T1, Ionotropic glutamate receptor NMDA 1/2D; test: Negative allosteric modulation of rat GluN1/GluN2D expressed in Xenopus laevis oocytes assessed as inhibition of L-glutamate/glycine-induced current response at holding potential -60 mV by two-electrode voltage clamp method; format: cell-based; procedure, shortened: as §1
[17] = biological target: Ionotropic glutamate receptor NMDA 1/2D (Rattus norvegicus) (UniProt P35439+Q62645); test: Negative allosteric modulation of rat GluN1/GluN2D expressed in Xenopus laevis oocytes assessed as inhibition of L-glutamate/glycine-induced current response at holding potential -60 mV by two-electrode voltage clamp method relative to untreated control; format: cell-based; design: concentration or dose not given beside the values; procedure, shortened: as §1
[18] = biological target: Glutamate NMDA receptor; Grin1/Grin2b (Rattus norvegicus, UniProt P35439+Q00960); test: Negative allosteric modulation of rat GluN1/GluN2B expressed in Xenopus laevis oocytes assessed as inhibition of L-glutamate/glycine-induced current response at holding potential -60 mV by two-electrode voltage clamp method; format: cell-based; procedure, shortened: as §1
[19] = biological target: T3, Glutamate NMDA receptor; Grin1/Grin2c; test: Negative allosteric modulation of rat GluN1/GluN2C expressed in Xenopus laevis oocytes assessed as inhibition of L-glutamate/glycine-induced current response at holding potential -60 mV by two-electrode voltage clamp method; format: cell-based; procedure, shortened: as §1
[20] = biological target: T2, Glutamate NMDA receptor; Grin1/Grin2a; test: Negative allosteric modulation of rat GluN1/GluN2A expressed in Xenopus laevis oocytes assessed as inhibition of L-glutamate/glycine-induced current response at holding potential -60 mV by two-electrode voltage clamp method; format: cell-based; procedure, shortened: as §1
[21] = biological target: Glutamate NMDA receptor; Grin1/Grin2b (Rattus norvegicus) (UniProt P35439+Q00960); test: Negative allosteric modulation of rat GluN1/GluN2B expressed in Xenopus laevis oocytes assessed as inhibition of L-glutamate/glycine-induced current response at holding potential -60 mV by two-electrode voltage clamp method relative to untreated control; format: cell-based; design: concentration or dose not given beside the values; procedure, shortened: as §1
[22] = biological target: Glutamate NMDA receptor; Grin1/Grin2a (Rattus norvegicus) (UniProt P35439+Q00959); test: Negative allosteric modulation of rat GluN1/GluN2A expressed in Xenopus laevis oocytes assessed as inhibition of L-glutamate/glycine-induced current response at holding potential -60 mV by two-electrode voltage clamp method relative to untreated control; format: cell-based; design: concentration or dose not given beside the values; procedure, shortened: as §1
[23] = biological target: Glutamate NMDA receptor; Grin1/Grin2c (Rattus norvegicus) (UniProt P35439+Q00961); test: Negative allosteric modulation of rat GluN1/GluN2C expressed in Xenopus laevis oocytes assessed as inhibition of L-glutamate/glycine-induced current response at holding potential -60 mV by two-electrode voltage clamp method relative to untreated control; format: cell-based; design: concentration or dose not given beside the values; procedure, shortened: as §1

SMILES | solubility [1] | Activity [3] [%] | Activity [5] | Activity [6] [%] | Activity [9] | Activity [10] | Activity [12] | Activity [13] [%] | Activity [14] [%] | other results
CCCCCc1ccc2cc(C(=O)O)ccc2c1 | Soluble | 131 | inactive | 126 | inactive | inactive | inactive | 102 | 110 | EC50 [2]: 61 µM; EC50 [4]: 26.7 µM; Activity [7]: 17.3%; Activity [8]: 42.7%; Activity [11]: 39%; EC50 [15]: 113 µM
O=C(O)c1cc2cc(/C=C/c3ccccc3)ccc2cc1O | Soluble | 32.7 |  | 21.7 |  |  |  | 7.3 | 11.3 | IC50 [16]: 8.6 µM; Activity [17]: 93.6%; IC50 [18]: 7.5 µM; IC50 [19]: 13.8 µM; IC50 [20]: 17.8 µM; Activity [21]: 93.9%; Activity [22]: 83.2%; Activity [23]: 86.3%
O=C(O)c1cc2cc(/C=C/c3cccc([N+](=O)[O-])c3)ccc2cc1O | Soluble | 50.5 |  | 24.4 |  |  |  | 28.8 | 30.7 | IC50 [16]: 1.4 µM; Activity [17]: 70%; IC50 [18]: 9.2 µM; IC50 [19]: 7.9 µM; IC50 [20]: 9.7 µM; Activity [21]: 66.3%; Activity [22]: 49.7%; Activity [23]: 74.4%
CC(C)CC(Cc1ccc2cc(C(=O)O)ccc2c1)C(=O)O (racemic) | Soluble | 104 | inactive | 118 | inactive | inactive | inactive | 78 | 85 | 
O=C(O)c1ccc2cc(CCCCc3ccccc3)ccc2c1 | Soluble | 118 | inactive | 123 | inactive | inactive | inactive | 120 | 115 | 
CC(C)CC#Cc1ccc2cc(C(=O)O)ccc2c1 | Soluble | 104 | inactive | 125 | inactive | inactive | inactive | 99 | 110 | 
CC(C)CCCc1ccc2cc(C(=O)O)c(O)cc2c1 | Soluble | 178 | inactive | 357 | inactive | inactive | inactive | 309 | 301 | 
O=C(O)c1ccc2cc(I)c3ccccc3c2c1 | Soluble | 109 | inactive | 65.9 | inactive | inactive | inactive | 101 | 47.7 | 
CCCCCc1ccc2cc(C(=O)O)ccc2c1Br | Soluble | 73 | inactive | 97 | inactive | inactive | inactive | 52 | 99 | 
CC(CCCc1ccc2cc(C(=O)O)ccc2c1)C(=O)O (racemic) | Soluble | 110 | inactive | 98 | inactive | inactive | inactive | 85 | 107 | 
CCCCOc1ccc2cc(C(=O)O)ccc2c1 | Soluble | 55 | inactive | 63 | inactive | inactive | inactive | 46 | 57 | 
CC(C/C=C/c1ccc2cc(C(=O)O)ccc2c1)C(=O)O (racemic) | Soluble | 107 | inactive | 105 | inactive | inactive | inactive | 97 | 97 | 
